Reference: ChEMBL document CHEMBL4819017 (Eur J Med Chem, 2021)
“And” between values parts separate entries of the source, which are not always exact repeats. Equal values may be shown once.

Tests used:
[1] = biological target: Serine/threonine-protein kinase mTOR (Homo sapiens, UniProt P42345); assay: Inhibition of recombinant human GST tagged mTOR (1360 to 2549 residues) expressed in baculovirus expression system measured by LanthaScreen assay
Method in brief: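 mTOR inhibition measured by LanthaScreen assay; IC50 values average two independent experiments.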

[2] = biological target: Phosphatidylinositol 4,5-bisphosphate 3-kinase catalytic subunit alpha isoform (Homo sapiens, UniProt P42336); assay: Inhibition of human full length p110alpha (1 to 1068 residues) expressed in baculovirus-infected Sf21 cells by ADP-Hunter Plus assay
[3] = biological target: Voltage-gated inwardly rectifying potassium channel KCNH2 (Homo sapiens, UniProt Q12809); assay: Inhibition of human ERG by fluorescence polarization assay
Method in brief: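 Predictor h-ERG membrane preparations (sonicated) incubated with test compound dilutions and fluorescent tracer (working 4X tracer at 4 nM) at room temperature for ≥1 h. Read-out by fluorescence polarization, ex 530/25, em 590/35.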

Cytochrome P450 3A4 = Cytochrome P450 3A4 (Homo sapiens, UniProt P08684); assay: Inhibition of CYP3A4 (unknown origin) using Luciferin-PPXE as substrate at 10 uM preincubated with enzyme and substrate for 5 mins followed by addition of NADPH regeneration system and measured after 60 mins by luminescence method; format: ADME
Method in brief: (§1)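 P450-Glo luminescence assays with these substrates: Luciferin-ME (CYP1A2), Luciferin-PPXE (CYP3A4), Luciferin-H (CYP2C9), LuciferinH-EG (CYP2C19), Luciferin-ME-EG (CYP2D6). Compounds run in 1/3 serial dilutions from 10 µM in 0.5% DMSO with enzyme and substrate. After 5 min preincubation, NADPH regeneration reagent added; 60 min at 37 °C, then detection reagent for 30 min. Background subtracted.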

Cytochrome P450 1A2 = biological target: T1, Cytochrome P450 1A2 (Homo sapiens, UniProt P05177); assay: Inhibition of CYP1A2 (unknown origin) using Luciferin-ME as substrate at 10 uM preincubated with enzyme and substrate for 5 mins followed by addition of NADPH regeneration system and measured after 60 mins by luminescence method; format: ADME; method in brief: as §1
T1 sequence (P05177 whole entry): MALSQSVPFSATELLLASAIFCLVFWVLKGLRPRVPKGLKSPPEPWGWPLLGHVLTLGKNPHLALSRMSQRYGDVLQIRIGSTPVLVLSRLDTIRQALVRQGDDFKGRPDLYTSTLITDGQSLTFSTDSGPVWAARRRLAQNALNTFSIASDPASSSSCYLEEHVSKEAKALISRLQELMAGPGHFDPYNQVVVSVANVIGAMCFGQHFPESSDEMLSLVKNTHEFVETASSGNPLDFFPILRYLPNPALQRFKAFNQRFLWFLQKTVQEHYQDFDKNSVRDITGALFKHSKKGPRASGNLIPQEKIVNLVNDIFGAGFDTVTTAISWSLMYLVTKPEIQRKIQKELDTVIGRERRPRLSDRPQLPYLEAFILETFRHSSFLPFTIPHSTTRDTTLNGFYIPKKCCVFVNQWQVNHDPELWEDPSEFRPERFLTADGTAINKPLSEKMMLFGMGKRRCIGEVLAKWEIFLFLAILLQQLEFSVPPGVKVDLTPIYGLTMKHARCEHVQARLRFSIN

[4] = Inhibition of PI3K/mTOR in human U2OS cells assessed as inhibition of AKT1 phosphorylation at Ser473 residue by C-ELISA; format: cell-based
Method in brief: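 U2OS osteosarcoma cells grown in 0.1% FBS and serum-stimulated. Endogenous phospho-AKT1 Ser473 quantified by cell-based ELISA with chemiluminescent substrate. Signal plotted against inhibitor concentration and fitted to a sigmoid dose-response curve.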

[5] = Metabolic stability in rat liver microsomes assessed as parent compound remaining in presence of NADPH regenerating system at 0.5 uM measured after 15 mins by LC-MS/MS analysis; format: ADME, Microsome; conditions: read-out: Stabilty
Method in brief: (§2)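 Human, mouse or rat liver microsomes at 0.5 mg/ml protein with compound at 0.5 µM and NADPH-regenerating system, 37 °C with shaking. Control wells contain 0.1 M potassium phosphate instead of the regenerating system. Reaction stopped with acetonitrile/0.1% formic acid, centrifuged, supernatant analyzed by LC-MS/MS. Result is percent parent compound remaining.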

Cytochrome P450 2D6 = Cytochrome P450 2D6 (Homo sapiens, UniProt P10635); assay: Inhibition of CYP2D6 (unknown origin) using Luciferin-ME-EG as substrate at 10 uM preincubated with enzyme and substrate for 5 mins followed by addition of NADPH regeneration system and measured after 60 mins by luminescence method; format: ADME; method in brief: as §1
Cytochrome P450 2C9 = Cytochrome P450 2C9 (Homo sapiens, UniProt P11712); assay: Inhibition of CYP2C9 (unknown origin) using Luciferin-H as substrate at 10 uM preincubated with enzyme and substrate for 5 mins followed by addition of NADPH regeneration system and measured after 60 mins by luminescence method; format: ADME; method in brief: as §1
[6] = Metabolic stability in mouse liver microsomes assessed as parent compound remaining in presence of NADPH regenerating system at 0.5 uM measured after 15 mins by LC-MS/MS analysis; format: ADME, Microsome; conditions: read-out: Stabilty; method in brief: as §2
Cytochrome P450 2C19 = Cytochrome P450 2C19 (Homo sapiens, UniProt P33261); assay: Inhibition of CYP2C19 (unknown origin) using LuciferinH-EG as substrate at 10 uM preincubated with enzyme and substrate for 5 mins followed by addition of NADPH regeneration system and measured after 60 mins by luminescence method; format: ADME; method in brief: as §1
[7] = Metabolic stability in human liver microsomes assessed as parent compound remaining in presence of NADPH regenerating system at 0.5 uM measured after 15 mins by LC-MS/MS analysis; format: ADME, Microsome; conditions: read-out: Stabilty; method in brief: as §2
[8] = Cmax in BALB/c mouse at 10 mg/kg, po measured for 8 hrs; format: ADME, organism-based; parameters: route oral, dose 10 mg/kg, time 8 hrs; conditions: in vivo
Method in brief: (§3)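 BALB/c mice dosed I.V. or P.O. at the stated dose; plasma levels followed for 8 h. Parameters from noncompartmental analysis: AUC (h.ng/ml), T1/2 (h), Cl (L/h/Kg), Vd (L/Kg), Cmax (ng/ml), Tmax (h).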

Homo sapiens = species on record: Homo sapiens; assay: Selectivity ratio of IC50 for recombinant human GST tagged mTOR (1360 to 2549 residues) expressed in baculovirus expression system to IC50 for human full length p110alpha (1 to 1068 residues) expressed in baculovirus-infected Sf21 cells
Method in brief: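 mTOR activity measured by LanthaScreen assay. PI3K-α activity measured by ADP Hunter Plus (ADP accumulation, fluorescence ex 544/em 580 nm), normalized to no-compound control and fitted to a sigmoid dose-response curve. IC50s are the average of two independent experiments. Ratio is mTOR IC50 over PI3K-α IC50.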

[9] = AUC(infinity) in BALB/c mouse at 10 mg/kg, po measured for 8 hrs; format: ADME, organism-based; parameters: route oral, time 8 hrs, dose 10 mg/kg; conditions: in vivo; method in brief: as §3
[10] = Volume of distribution in BALB/c mouse at 5 mg/kg, iv measured for 8 hrs; format: ADME, organism-based; conditions: in vivo
Method in brief: (§4)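 Dosing in BALB-C mice intravenously or orally, with plasma sampled over 8 h. Parameters (AUC, T1/2, Cl, Vd, Cmax, Tmax) come from a noncompartmental model. Units: AUC h.ng/ml, Vd L/Kg, Cmax ng/ml, Tmax h.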

[11] = Plasma concentration in BALB/c mouse at 10 mg/kg, po measured for 8 hrs; format: ADME, organism-based; method in brief: as §4
[12] = AUC (infinity) in BALB/c mouse at 5 mg/kg, iv measured for 8 hrs; format: ADME, organism-based; parameters: route intravenous, dose 5 mg/kg, time 8 hrs; conditions: in vivo; method in brief: as §3
[13] = Half life in BALB/c mouse at 5 mg/kg, iv measured for 8 hrs; format: ADME, organism-based; conditions: in vivo; method in brief: as §3
[14] = Oral bioavailability in BALB/c mouse at 10 mg/kg measured for 8 hrs; format: ADME, organism-based; conditions: in vivo; method in brief: as §3
[15] = Clearance in BALB/c mouse at 5 mg/kg, iv measured for 8 hrs; format: ADME, organism-based; conditions: in vivo; method in brief: as §3
[16] = Tmax in BALB/c mouse at 10 mg/kg, po measured for 8 hrs; format: ADME, organism-based; conditions: in vivo; method in brief: as §4
[17] = Half life in BALB/c mouse at 10 mg/kg, po measured for 8 hrs; format: ADME, organism-based; conditions: in vivo; method in brief: as §3

Chain of Phosphatidylinositol 4,5-bisphosphate 3-kinase catalytic subunit alpha isoform (P42336 whole entry, the tested form may be a part, canonical isoform): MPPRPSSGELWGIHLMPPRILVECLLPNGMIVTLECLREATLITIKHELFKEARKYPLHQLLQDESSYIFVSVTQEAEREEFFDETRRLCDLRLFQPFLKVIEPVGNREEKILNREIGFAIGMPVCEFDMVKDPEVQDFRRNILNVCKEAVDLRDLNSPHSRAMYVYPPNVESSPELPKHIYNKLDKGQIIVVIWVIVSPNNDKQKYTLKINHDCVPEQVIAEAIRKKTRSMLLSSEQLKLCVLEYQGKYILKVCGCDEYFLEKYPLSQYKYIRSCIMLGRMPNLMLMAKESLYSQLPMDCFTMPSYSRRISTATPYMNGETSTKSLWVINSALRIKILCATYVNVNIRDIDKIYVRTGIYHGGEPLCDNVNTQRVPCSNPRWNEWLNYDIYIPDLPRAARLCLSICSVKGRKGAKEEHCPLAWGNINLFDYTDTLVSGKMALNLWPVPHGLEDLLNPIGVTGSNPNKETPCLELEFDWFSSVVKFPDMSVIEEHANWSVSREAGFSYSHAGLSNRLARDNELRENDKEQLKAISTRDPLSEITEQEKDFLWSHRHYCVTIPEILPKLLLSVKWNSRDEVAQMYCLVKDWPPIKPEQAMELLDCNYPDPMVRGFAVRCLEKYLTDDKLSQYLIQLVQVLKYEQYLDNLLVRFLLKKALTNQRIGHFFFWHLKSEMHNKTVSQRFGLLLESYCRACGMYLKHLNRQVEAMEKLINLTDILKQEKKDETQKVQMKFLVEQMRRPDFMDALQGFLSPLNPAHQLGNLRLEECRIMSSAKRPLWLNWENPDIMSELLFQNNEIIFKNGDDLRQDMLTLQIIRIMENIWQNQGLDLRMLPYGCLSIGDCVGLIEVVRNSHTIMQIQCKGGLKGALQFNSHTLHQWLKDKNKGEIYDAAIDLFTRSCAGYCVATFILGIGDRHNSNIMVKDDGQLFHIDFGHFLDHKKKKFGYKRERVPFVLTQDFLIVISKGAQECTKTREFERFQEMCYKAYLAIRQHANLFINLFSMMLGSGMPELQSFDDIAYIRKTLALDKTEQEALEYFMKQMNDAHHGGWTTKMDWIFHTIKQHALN
Chain of Voltage-gated inwardly rectifying potassium channel KCNH2 (Q12809 whole entry): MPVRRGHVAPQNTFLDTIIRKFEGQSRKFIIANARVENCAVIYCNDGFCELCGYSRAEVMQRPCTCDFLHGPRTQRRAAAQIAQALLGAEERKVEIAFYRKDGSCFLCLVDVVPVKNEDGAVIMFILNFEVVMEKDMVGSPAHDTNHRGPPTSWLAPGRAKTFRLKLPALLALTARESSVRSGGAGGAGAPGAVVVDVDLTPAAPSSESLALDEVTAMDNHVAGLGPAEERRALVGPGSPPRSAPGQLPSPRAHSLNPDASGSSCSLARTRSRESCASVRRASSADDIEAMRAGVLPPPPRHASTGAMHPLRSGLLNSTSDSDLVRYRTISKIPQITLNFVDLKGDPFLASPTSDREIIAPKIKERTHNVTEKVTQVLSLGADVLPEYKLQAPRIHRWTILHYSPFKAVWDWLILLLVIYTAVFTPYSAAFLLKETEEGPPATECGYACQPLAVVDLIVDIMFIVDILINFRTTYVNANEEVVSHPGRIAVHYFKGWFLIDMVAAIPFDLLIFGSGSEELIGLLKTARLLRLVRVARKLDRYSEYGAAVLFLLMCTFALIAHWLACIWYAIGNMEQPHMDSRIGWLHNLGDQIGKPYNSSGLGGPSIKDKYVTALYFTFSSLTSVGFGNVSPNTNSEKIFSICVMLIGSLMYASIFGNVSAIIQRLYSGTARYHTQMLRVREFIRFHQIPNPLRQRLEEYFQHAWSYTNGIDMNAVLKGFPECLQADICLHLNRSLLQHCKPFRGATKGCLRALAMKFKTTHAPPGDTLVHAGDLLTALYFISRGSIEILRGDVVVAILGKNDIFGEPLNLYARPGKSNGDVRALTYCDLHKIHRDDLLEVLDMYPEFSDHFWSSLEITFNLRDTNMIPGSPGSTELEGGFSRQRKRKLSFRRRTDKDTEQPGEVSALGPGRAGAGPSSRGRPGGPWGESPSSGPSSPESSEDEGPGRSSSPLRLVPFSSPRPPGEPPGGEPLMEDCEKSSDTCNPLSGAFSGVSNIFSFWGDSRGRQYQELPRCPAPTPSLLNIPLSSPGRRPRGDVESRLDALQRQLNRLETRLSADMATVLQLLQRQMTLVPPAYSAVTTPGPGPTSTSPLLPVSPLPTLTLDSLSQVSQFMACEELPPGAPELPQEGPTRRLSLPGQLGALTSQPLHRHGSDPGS
Chain of Cytochrome P450 2C9 (P11712 whole entry): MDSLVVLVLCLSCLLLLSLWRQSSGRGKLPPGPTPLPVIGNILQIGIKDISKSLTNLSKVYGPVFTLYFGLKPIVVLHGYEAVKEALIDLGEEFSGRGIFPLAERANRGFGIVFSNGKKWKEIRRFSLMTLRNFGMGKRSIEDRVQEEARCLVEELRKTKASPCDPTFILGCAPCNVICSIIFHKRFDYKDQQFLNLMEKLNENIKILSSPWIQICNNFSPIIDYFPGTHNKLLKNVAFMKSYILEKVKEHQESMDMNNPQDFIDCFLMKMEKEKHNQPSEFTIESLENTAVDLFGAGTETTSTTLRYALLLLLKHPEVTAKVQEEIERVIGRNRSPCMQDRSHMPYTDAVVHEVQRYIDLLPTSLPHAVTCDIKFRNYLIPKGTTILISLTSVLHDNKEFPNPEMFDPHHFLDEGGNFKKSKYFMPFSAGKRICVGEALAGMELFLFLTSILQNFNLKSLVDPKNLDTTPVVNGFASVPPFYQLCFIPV
Chain of Cytochrome P450 2C19 (P33261 whole entry): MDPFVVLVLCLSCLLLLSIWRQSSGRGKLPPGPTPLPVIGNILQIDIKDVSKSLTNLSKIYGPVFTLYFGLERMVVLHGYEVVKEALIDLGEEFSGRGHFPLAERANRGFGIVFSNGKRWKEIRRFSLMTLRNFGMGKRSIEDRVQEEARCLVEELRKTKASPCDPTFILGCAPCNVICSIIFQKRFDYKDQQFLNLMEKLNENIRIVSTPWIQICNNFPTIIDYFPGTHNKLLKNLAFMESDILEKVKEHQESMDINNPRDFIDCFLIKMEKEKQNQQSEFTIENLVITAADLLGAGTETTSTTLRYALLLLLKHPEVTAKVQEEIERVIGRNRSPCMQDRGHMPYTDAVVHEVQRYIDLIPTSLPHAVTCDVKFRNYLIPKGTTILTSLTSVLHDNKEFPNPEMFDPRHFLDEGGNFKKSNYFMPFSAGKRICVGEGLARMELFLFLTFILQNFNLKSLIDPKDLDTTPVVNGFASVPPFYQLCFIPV
Chain of Cytochrome P450 3A4 (P08684 whole entry): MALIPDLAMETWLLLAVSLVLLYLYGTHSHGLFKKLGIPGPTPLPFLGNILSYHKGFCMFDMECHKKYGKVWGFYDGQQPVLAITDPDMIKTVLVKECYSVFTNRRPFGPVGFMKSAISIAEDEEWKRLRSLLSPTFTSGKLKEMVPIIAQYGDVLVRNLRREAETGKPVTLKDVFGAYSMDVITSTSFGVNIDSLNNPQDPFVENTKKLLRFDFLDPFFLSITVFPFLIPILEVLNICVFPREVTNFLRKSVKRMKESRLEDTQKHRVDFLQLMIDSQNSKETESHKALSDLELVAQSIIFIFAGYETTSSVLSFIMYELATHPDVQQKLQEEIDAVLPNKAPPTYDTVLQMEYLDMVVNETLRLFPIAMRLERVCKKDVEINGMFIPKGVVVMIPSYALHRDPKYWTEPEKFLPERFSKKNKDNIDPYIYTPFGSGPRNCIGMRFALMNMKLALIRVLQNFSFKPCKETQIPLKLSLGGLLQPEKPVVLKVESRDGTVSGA
Chain of Cytochrome P450 2D6 (P10635 whole entry): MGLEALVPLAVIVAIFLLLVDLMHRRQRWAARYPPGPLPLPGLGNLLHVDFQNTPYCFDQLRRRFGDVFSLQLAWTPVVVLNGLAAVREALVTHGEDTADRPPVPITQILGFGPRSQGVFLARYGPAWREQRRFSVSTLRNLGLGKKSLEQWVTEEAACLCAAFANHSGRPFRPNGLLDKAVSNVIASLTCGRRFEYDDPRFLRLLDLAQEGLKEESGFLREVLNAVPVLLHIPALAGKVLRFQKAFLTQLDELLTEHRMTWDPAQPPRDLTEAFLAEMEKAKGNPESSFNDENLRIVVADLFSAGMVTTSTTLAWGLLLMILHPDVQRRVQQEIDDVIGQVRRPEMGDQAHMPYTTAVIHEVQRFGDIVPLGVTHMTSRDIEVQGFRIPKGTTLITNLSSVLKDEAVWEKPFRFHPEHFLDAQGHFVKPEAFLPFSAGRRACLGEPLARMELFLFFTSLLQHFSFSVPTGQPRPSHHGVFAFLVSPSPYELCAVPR

With `COc1ncc2cc1NS(=O)(=O)c1cccc(c1)C(=O)NCc1cc(ccn1)-c1ccnc3ccc-2cc13` the IC50 [1] was 122 nM and 72.2 nM, the IC50 [2] was 6.1 nM and the IC50 [3] was greater than 30000 nM.

Compound `COc1ncc2cc1NS(=O)(=O)c1cccc(c1)C(=O)NCCn1cc(cn1)-c1ccnc3ccc-2cc13` has an IC50 [1] of 249 nM.

`COc1ncc2cc1NS(=O)(=O)c1cccc(c1)C(=O)NCC1CCN(CC1)c1ccnc3ccc-2cc13` showed an IC50 [1] of 4.1 nM.

With `COc1ncc2cc1NS(=O)(=O)c1cccc(c1)C(=O)NCc1ccc(F)c(c1)-c1ccnc3ccc-2cc13` the IC50 [1] was 655 nM.

`COc1ncc2cc1NS(=O)(=O)c1cccc(c1)C(=O)NCc1cccc(c1)-c1ncnc3ccc-2cc13` showed an IC50 (Cytochrome P450 3A4) greater than 30000 nM, an IC50 (Cytochrome P450 1A2) greater than 30000 nM and an EC50 [4] of 47.9 nM. The remaining at 0.25 h, 0.5 µM [5] was 91%, the IC50 (Cytochrome P450 2D6) was greater than 30000 nM and the IC50 (Cytochrome P450 2C9) was greater than 30000 nM. It also gave a remaining at 0.25 h, 0.5 µM [6] of 74%, an IC50 (Cytochrome P450 2C19) greater than 30000 nM and an IC50 [2] of 2.5 nM. For the same compound, the remaining at 0.25 h, 0.5 µM [7] was 97% and the IC50 [3] was greater than 30000 nM.

Compound `COc1ncc2cc1NS(=O)(=O)c1cccc(c1)C(=O)NCCn1cc(cn1)-c1cnc3ccc-2cn13` has an IC50 [1] of 5790 nM and an IC50 [3] greater than 30000 nM.

`COc1ncc2cc1NS(=O)(=O)c1cc(c(F)cc1F)C(=O)NCc1cccc(c1)-c1ccnc3ccc-2cc13` showed an IC50 [1] of 63.8 nM.

For `COc1ncc2cc1NS(=O)(=O)c1cccc(c1)C(=O)NCC1CCN(CC1)c1ncnc3ccc-2cc13`, the IC50 [1] was 23.4 nM.

`COc1ncc2cc1NS(=O)(=O)c1cc(c(F)cc1F)C(=O)NCc1cncc(c1)-c1ccnc3ccc-2cc13` gave an IC50 (Cytochrome P450 3A4) greater than 30000 nM, an IC50 (Cytochrome P450 1A2) greater than 30000 nM and an EC50 [4] of 10.7 nM. For the same compound, the Cmax [8] was 3390 ng/mL, the Ratio IC50 (Homo sapiens) was 27.8 and the AUC(0-inf) [9] was 7680 ng·h/mL. For the same compound, the remaining at 0.25 h, 0.5 µM [5] was 97%, the IC50 (Cytochrome P450 2D6) was greater than 30000 nM and the Vd [10] was 0.28 L/kg. The IC50 (Cytochrome P450 2C9) was 8300 nM, the concentration at 8 h [11] was 264 ng/mL and the AUC(0-inf) [12] was 9470 ng·h/mL. The half-life [13] was 34.2 min, the bioavailability [14] was 40.6% and the remaining at 0.25 h, 0.5 µM [6] was 88%. For the same compound, the IC50 [1] was 22.3 nM, the IC50 (Cytochrome P450 2C19) was greater than 30000 nM and the clearance [15] was 8.83 mL/min/kg. For the same compound, the IC50 [2] was 0.8 nM, the Tmax [16] was 15 min and the remaining at 0.25 h, 0.5 µM [7] was 89%. For the same compound, the half-life [17] was 167 min and the IC50 [3] was greater than 30000 nM.

Compound `COc1ncc2cc1NS(=O)(=O)c1cccc(c1)C(=O)NCc1cccc(c1F)-c1ccnc3ccc-2cc13` has an IC50 [1] of 223 nM.

Work on `COc1ncc2cc1NS(=O)(=O)c1cccc(c1)C(=O)NCc1cncc(c1)Cc1cnc3sc-2nn13` yielded a Ratio IC50 (Homo sapiens) of 40.4, an IC50 [1] of 361 nM and an IC50 [2] of 8.9 nM. It also gave an IC50 [3] greater than 30000 nM.

Compound `COc1ncc2cc1NS(=O)(=O)c1cccc(c1)C(=O)NCc1cccc(c1)-c1ccnc3ccc-2nc13` has an IC50 [1] greater than 10000 nM.

For `COc1ncc2cc1NS(=O)(=O)c1cccc(c1)C(=O)NCc1cncc(c1)-c1ncnc3sc-2cc13`, the IC50 [1] was 39.9 nM.
